Measurements as given in ChEMBL document CHEMBL1143701, “O2-acetoxymethyl-protected diazeniumdiolate-based NSAIDs (NONO-NSAIDs): synthesis, nitric oxide release, and biological evaluation studies” (Bioorg Med Chem, 2007).

Assays:
[1] = Effect on nitric oxide release in presence of porcine liver esterase per mole using sievers […]; assay type: functional
Summary of the method: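 Porcine liver esterase (10 μL of suspension in 3.2 M ammonium sulfate) in 3 mL phosphate buffer pH 8.0; 10 μL of 46 or 77 mM DMSO stock injected; NO carried by nitrogen purge to chemiluminescence analyzer, quantified against calibration curve; time to 100% theoretical NO read graphically.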

[2] = molecular target: T1, Prostaglandin G/H synthase 1 (Ovis aries, UniProt P05979); assay: Inhibition of ovine COX1 by enzyme immuno assay
T1 sequence (P05979 whole entry): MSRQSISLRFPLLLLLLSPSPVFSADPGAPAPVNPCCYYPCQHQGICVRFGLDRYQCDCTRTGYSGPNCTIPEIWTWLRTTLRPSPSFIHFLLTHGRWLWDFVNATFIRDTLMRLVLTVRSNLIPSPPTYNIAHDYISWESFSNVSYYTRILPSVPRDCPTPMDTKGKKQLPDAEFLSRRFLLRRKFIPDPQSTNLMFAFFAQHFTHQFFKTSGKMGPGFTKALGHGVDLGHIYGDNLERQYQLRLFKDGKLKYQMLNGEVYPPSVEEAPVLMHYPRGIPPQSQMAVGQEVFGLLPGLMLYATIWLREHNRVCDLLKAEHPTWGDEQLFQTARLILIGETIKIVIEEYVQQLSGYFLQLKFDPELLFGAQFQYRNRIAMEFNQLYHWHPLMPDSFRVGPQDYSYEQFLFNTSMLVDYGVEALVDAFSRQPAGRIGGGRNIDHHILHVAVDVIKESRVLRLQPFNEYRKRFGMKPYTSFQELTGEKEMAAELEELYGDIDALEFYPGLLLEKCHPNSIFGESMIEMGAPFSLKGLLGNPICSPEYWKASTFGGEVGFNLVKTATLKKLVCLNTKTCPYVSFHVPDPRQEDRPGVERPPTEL

[3] = system: Rattus norvegicus; assay: Gastric damage production in rat assessed as gastric ulcer index at 1.21 mmol/kg, po after 6 hrs; assay type: functional, Stomach
Summary of the method: (§1)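 Rats fasted 24 h (water allowed), given single oral dose suspended in 1.7 mL 1% methylcellulose; vehicle controls. Killed 6 h later by CO2; stomachs opened along greater curvature and ulcer lengths scored under magnifier. Ulcer index = total ulcer length (mm) summed over stomachs divided by animals (n = 4); mean ± SEM.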

[4] = Effect on nitric oxide release in pH 7.4 PBS buffer using sievers […]; assay type: functional
Summary of the method: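 Prodrug in DMSO (46 or 77 mM stock), 10 μL injected into 3 mL deoxygenated phosphate buffer pH 7.4 at 37 °C in sealed cell; NO swept by nitrogen purge to chemiluminescence analyzer calibrated with NO/He standards; mol NO/mol compound from integrated peak area; time to ~50% of theoretical NO read graphically.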

[5] = system: Rattus norvegicus; assay: Antiinflammatory activity against carrageenan-induced rat paw edema in orally dosed rat after 3 hrs; assay type: functional; conditions: po, read-out: ID50 (the source's name)
[6] = system: Rattus norvegicus; assay: Gastric damage production in rat assessed as gastric ulcer index at 0.08 mmol/kg, po after 6 hrs; assay type: functional, Stomach; summary of the method: as §1
[7] = system: Rattus norvegicus; assay: Gastric damage production in rat assessed as gastric ulcer index at 1.38 mmol/kg, po after 6 hrs; assay type: functional, Stomach; summary of the method: as §1

Row | Activity [1] [mol/mol] | IC50 [2] [µM] | Structure (SMILES) | Activity [3] | Activity [4] [mol/mol] | ED50 [5] [µmol/kg] | Activity [6] | Activity [7]
1 | 2 | > 100 | CC(=O)OCO/N=[N+](\[O-])N(C)CCOC(=O)C(C)c1ccc(CC(C)C)cc1 (configuration not stated) | 0 | 1.1 | 175 | – | –
2 | 2 | > 100 | COc1ccc2c(c1)c(CC(=O)OCCN(C)/[N+]([O-])=N/OCOC(C)=O)c(C)n2C(=O)c1ccc(Cl)cc1 | – | 0.9 | 20.3 | 1.3 | –
3 | 2 | > 100 | CC(=O)OCO/N=[N+](\[O-])N(C)CCOC(=O)c1ccccc1OC(C)=O | – | 1 | 553 | – | 0.84
4 | – | – | COc1ccc2c(c1)c(CC(=O)O)c(C)n2C(=O)c1ccc(Cl)cc1 [INDOMETHACIN] | – | – | 11.7 | – | –
5 | – | – | CC(C)Cc1ccc(C(C)C(=O)O)cc1 (configuration not stated) [IBUPROFEN] | 45.8 | – | 327 | – | –
6 | – | – | CC(=O)Oc1ccccc1C(=O)O [ASPIRIN] | – | – | 714 | – | 57.4
7 | 2 | – | CC(=O)OCO/N=[N+](\[O-])N(C)CCO | – | 1 | – | – | –
